Here are results for 13 molecules from PubChem BioAssay.

Assay [1] is described as follows: hit retest on RPL19A-GFP reporter strain – cell-based, S. cerevisiae, flow cytometry, cherry picks, mother/daughter gates, confirmation (AID 2270;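 active = GFP response below 50% of the DMSO control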). The note with it: 3 h, at 10 µM, stronger effect = lower value, 100 = same GFP as DMSO wells.
Assay [2] in a line: yeast TOR pathway reporter LAP4-GFP change – cell-based, cherry picks, flow cytometry, mother/daughter gates, confirmation (AID 2271;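 active = GFP response above 150% of the DMSO control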;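 note: ratio of sample to DMSO plate mean so 100% equals DMSO level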). The note with it: S. cerevisiae LAP4-GFP strain, 3 h, at 10 µM, stronger effect = higher value, 100 means same as DMSO control. Put shortly:
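material = Alexa 633-stained baker's yeast GFP-fusion strain | amount = 0.2 OD600 cells | schedule = 30 °C, 3 h compound incubation, rotating | signal = GFP by flow cytometry | measure = per-gate (all, mother, daughter) GFP response vs DMSO | controls = positive rapamycin (400 ng/mL), negative DMSO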

The nature of assay [3]: TOR pathway reporter MEP2-GFP, retest of hits – S. cerevisiae, flow cytometry GFP, cherry picks, confirmation (AID 2272;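 active = GFP response above 150% of the DMSO control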;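 note: ratio of well signal to plate DMSO mean so 100% equals DMSO level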). Conditions: S. cerevisiae MEP2-GFP strain, 3 h, at 10 µM, stronger effect = higher value.
A short description of assay [4]: yeast AGP1-GFP fluorescence change, single-dose – cell-based, flow cytometry, S. cerevisiae, cherry picks, confirmation (AID 2273).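 Note: median GFP channel fluorescence over the whole cell population gate.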 The note with it: S. cerevisiae AGP1-GFP strain, 3 h, at 10 µM.
Assay [5] is described as follows: TOR pathway CIT2 reporter hit retest – S. cerevisiae, GFP fusion, cherry picks, mother/daughter gates, confirmation (AID 2274). Conditions: S. cerevisiae CIT2-GFP strain, flow cytometry, 3 h, at 10 µM, stronger effect = higher value.
Setting [6] is: measured here: daughter cell gate.
[7] abbreviates: measured here: mother cell gate.
The mark [8] stands for this setting: measured here: daughter cell gate response.
Setting [9] is: measured here: mother cell gate response.

SMILES strings stand for the structures. Activity calls are given as the source filed them.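 Rule for the calls, unless noted: active = GFP response above 150% of the DMSO level; inconclusive = fewer than 70 events counted for a yeast strain; inactive = the rest.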

Take `COc1ccc(S(=O)(=O)NCC(=O)N(CC(=O)NCc2ccco2)Cc2ccc(F)cc2)cc1`: the GFP response vs DMSO is 100% (inactive) in assay [1], 98.8% in assay [1] (setting [6]), 101% in assay [1] (setting [7]) and 99% (inactive) in assay [3]. The GFP response relative to DMSO was 99.5% (inactive) in assay [2], 99.1% in assay [2] (setting [8]) and 100% in assay [2] (setting [9]). The GFP response, % of DMSO is 103% (inactive) in assay [4], 103% (inactive) in assay [5], 105% in assay [5] (setting [6]) and 101% in assay [5] (setting [7]).

Regarding `O=c1c2c(-c3ccc(Cl)cc3)csc2ncn1/N=C/c1cccc([N+](=O)[O-])c1O`, the GFP response vs DMSO in assay [1] was 99.3% (inactive); in assay [1] (setting [6]), 99.3%; in assay [1] (setting [7]) it was 98.6%; in assay [3], 99.5% (inactive). In addition, the values for the GFP response relative to DMSO in assay [2], in assay [2] (setting [8]) and in assay [2] (setting [9]) were 97.7% (inactive), 95% and 99.5%, respectively. For the same molecule, the GFP response, % of DMSO in assay [4] is 96.2% (inactive); in assay [5] it was 99.3% (inactive); in assay [5] (setting [6]) it was 98.3%; in assay [5] (setting [7]), 98%.

As to `Cc1ccc(Sc2ncnc3onc(C)c23)cc1`, the GFP response vs DMSO is 95.4% (inactive) in assay [1], 95.7% in assay [1] (setting [6]), 95.5% in assay [1] (setting [7]) and 96.8% (inactive) in assay [3]. Also, the GFP response relative to DMSO in assay [2] was 117% (inactive); in assay [2] (setting [8]), 117%; in assay [2] (setting [9]), 117%. The GFP response, % of DMSO in assay [4] is 99% (inactive); in assay [5], 105% (inactive); in assay [5] (setting [6]) it was 105%; in assay [5] (setting [7]) it was 102%.

Turning to `CCCCCCNC(=O)c1c(O)c2cccc3c2n(c1=O)CCC3`, the GFP response vs DMSO in assay [1] is 100% (inactive); in assay [1] (setting [6]) it was 101%; in assay [1] (setting [7]), 100%; in assay [3], 107% (inactive). Moreover, the results for the GFP response relative to DMSO in assay [2], in assay [2] (setting [8]) and in assay [2] (setting [9]) were 97.9% (inactive), 97.6% and 95.1%, respectively. Besides, the GFP response, % of DMSO in assay [4] was 96.8% (inactive); in assay [5], 96.9% (inactive); in assay [5] (setting [6]), 97.2%; in assay [5] (setting [7]), 96.1%.

As for `Cc1cc(N)ccc1NC(=O)c1ccccc1`, the GFP response vs DMSO is 101% (inactive) in assay [1], 99.6% in assay [1] (setting [6]), 102% in assay [1] (setting [7]) and 105% (inactive) in assay [3]. For the same molecule, the GFP response relative to DMSO in assay [2] is 98.2% (inactive); in assay [2] (setting [8]), 99.1%; in assay [2] (setting [9]), 98.4%. The GFP response, % of DMSO was 103% (inactive) in assay [4], 100% (inactive) in assay [5], 101% in assay [5] (setting [6]) and 101% in assay [5] (setting [7]).

As to `CC(Oc1ccc(Cl)cc1)C(=O)NNC(=S)NC(=O)c1ccco1` (stereo not drawn), the GFP response vs DMSO was 99.6% (inactive) in assay [1], 97.1% in assay [1] (setting [6]), 97.2% in assay [1] (setting [7]) and 128% (inactive) in assay [3]. The GFP response relative to DMSO in assay [2] was 227% (active); in assay [2] (setting [8]), 112%; in assay [2] (setting [9]), 205%. Further, the GFP response, % of DMSO in assay [4] was 115% (inactive); in assay [5] it was 106% (inactive); in assay [5] (setting [6]) it was 88.4%; in assay [5] (setting [7]), 93.2%.

As to `CCC(C)(C)n1nnnc1C(c1ccc(O)c(OC)c1)N1CCc2ccccc2C1` (stereo not drawn), the GFP response vs DMSO in assay [1] is 100% (inactive); in assay [1] (setting [6]), 99.6%; in assay [1] (setting [7]) it was 97.6%; in assay [3], 99.5% (inactive). In addition, the GFP response relative to DMSO in assay [2] was 117% (inactive); in assay [2] (setting [8]) it was 99.3%; in assay [2] (setting [9]), 117%. The GFP response, % of DMSO is 117% (inactive) in assay [4], 108% (inactive) in assay [5], 108% in assay [5] (setting [6]) and 105% in assay [5] (setting [7]).

As to `CCOc1ccc(N2C(=O)CC(SCCN)C2=O)cc1` (stereo not drawn), the GFP response vs DMSO in assay [1] is 97.6% (inactive); in assay [1] (setting [6]) it was 98.9%; in assay [1] (setting [7]) it was 96.6%; in assay [3], 105% (inactive). Also, the GFP response relative to DMSO was 97.9% (inactive) in assay [2], 99.2% in assay [2] (setting [8]) and 97.2% in assay [2] (setting [9]). Further, the GFP response, % of DMSO was 92.3% (inactive) in assay [4], 98.3% (inactive) in assay [5], 99.1% in assay [5] (setting [6]) and 98.5% in assay [5] (setting [7]).

Turning to `COC(=O)COc1ccc(S(=O)(=O)N2CCc3ccccc3C2)cc1`, the GFP response vs DMSO is 101% (inactive) in assay [1], 100% in assay [1] (setting [6]), 103% in assay [1] (setting [7]) and 97.8% (inactive) in assay [3]. Besides, the GFP response relative to DMSO in assay [2] was 101% (inactive); in assay [2] (setting [8]), 102%; in assay [2] (setting [9]) it was 101%. The GFP response, % of DMSO in assay [4] was 99.4% (inactive); in assay [5] it was 99.1% (inactive); in assay [5] (setting [6]) it was 96.5%; in assay [5] (setting [7]), 101%.

For the molecule `O=C(c1ccc(OCC2CCCO2)cc1)N1CCN(c2ccccc2)CC1` (stereo not drawn), the GFP response vs DMSO in assay [1] was 98.7% (inactive); in assay [1] (setting [6]), 98.4%; in assay [1] (setting [7]), 98.4%; in assay [3] it was 103% (inactive). Moreover, the GFP response relative to DMSO in assay [2] is 104% (inactive); in assay [2] (setting [8]), 102%; in assay [2] (setting [9]), 105%. Also, the GFP response, % of DMSO in assay [4] was 102% (inactive); in assay [5], 100% (inactive); in assay [5] (setting [6]), 101%; in assay [5] (setting [7]), 100%.

Turning to `CCn1c(=O)c(C(=O)NC(C)C)c(O)c2ccccc21`, the GFP response vs DMSO in assay [1] is 101% (inactive); in assay [1] (setting [6]) it was 98.7%; in assay [1] (setting [7]), 101%; in assay [3] it was 100% (inactive). For the same molecule, the GFP response relative to DMSO in assay [2] is 101% (inactive); in assay [2] (setting [8]) it was 100%; in assay [2] (setting [9]) it was 101%. The GFP response, % of DMSO is 97.8% (inactive) in assay [4], 103% (inactive) in assay [5], 99.7% in assay [5] (setting [6]) and 103% in assay [5] (setting [7]).

With `O=C(Nc1nccs1)C1CCCN1S(=O)(=O)c1ccc(F)cc1` (stereo not drawn), the GFP response vs DMSO in assay [1] is 98.8% (inactive); in assay [1] (setting [6]), 99.8%; in assay [1] (setting [7]), 100%; in assay [3], 100% (inactive). The GFP response relative to DMSO is 96.2% (inactive) in assay [2], 100% in assay [2] (setting [8]) and 95.2% in assay [2] (setting [9]). The GFP response, % of DMSO in assay [4] is 100% (inactive); in assay [5], 110% (inactive); in assay [5] (setting [6]) it was 103%; in assay [5] (setting [7]), 114%.

As to `Cc1ccccc1C(=O)Nc1cccc(N)c1`, the GFP response vs DMSO in assay [1] is 99% (inactive); in assay [1] (setting [6]), 98.6%; in assay [1] (setting [7]) it was 98.6%; in assay [3], 101% (inactive). The GFP response relative to DMSO is 93.1% (inactive) in assay [2], 94.2% in assay [2] (setting [8]) and 94.1% in assay [2] (setting [9]). The GFP response, % of DMSO is 105% (inactive) in assay [4], 97.3% (inactive) in assay [5], 95.6% in assay [5] (setting [6]) and 96.8% in assay [5] (setting [7]).
